ChEMBL document CHEMBL1153527, “Discovery of a novel series of quinolone and naphthyridine derivatives as potential topoisomerase I inhibitors by scaffold modification” (J Med Chem, 2009)
The source made the active and inactive calls. No cut-off for these calls is given here.

What was measured:
MCF7 = assay: Cytotoxicity against estrogen receptor-positive human MCF7 cells expressing wild type p53 after 48 hrs by SRB assay; type: functional, cell-based; conditions: MCF7, 48 h
In short: (§1)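 Cell lines came from CCRC, Taiwan. Cells were seeded at about 5 × 10^3 per well and left overnight. They were then given serum-free medium containing 0-10 μM compound (0.08-10 μM serial dilutions) for 48 h at 37 °C. Cells were fixed with TCA (10% final), stained with SRB (0.4% final), and the dye was dissolved in 10 mM Tris with A515 read. IC50 was taken from a fitted log concentration-response curve.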

KB = assay: Cytotoxicity against human KB cells after 48 hrs by MTT assay; type: functional, cell-based
[1] = Cytotoxicity against p53-deficient human Hep3B cells after 48 hrs by SRB assay; type: functional, cell-based, Hep 3B2; in short: as §1
HeLa = assay: Cytotoxicity against p53-deficient human HeLa cells after 48 hrs by SRB assay; type: functional, cell-based; in short: as §1
A549 = assay: Cytotoxicity against human A549 cells expressing wild type p53 after 48 hrs by SRB assay; type: functional, cell-based; conditions: A549, 48 h; in short: as §1
K562 = assay: Cytotoxicity against p53-deficient human K562 cells after 48 hrs by SRB assay; type: functional, cell-based; conditions: K562, 48 h
A2780 = assay: Cytotoxicity against human A2780 cells after 48 hrs by MTT assay; type: functional, cell-based; conditions: A2780, 48 h
HT-29 = assay: Cytotoxicity against human HT-29 cells expressing p53 mutant after 48 hrs by SRB assay; type: functional, cell-based; conditions: HT-29, 48 h; in short: as §1
HepG2 = assay: Cytotoxicity against human HepG2 cells expressing wild type p53 after 48 hrs by SRB assay; type: functional, cell-based; conditions: HepG2, 48 h; in short: as §1
PC-3 = assay: Cytotoxicity against p53-deficient human PC3 cells after 48 hrs by SRB assay; type: functional, cell-based; conditions: PC-3, 48 h; in short: as §1
Bel-7402 = assay: Cytotoxicity against human Bel7402 cells after 48 hrs by MTT assay; type: functional, cell-based; conditions: Bel-7402, 48 h
THP-1 = assay: Cytotoxicity against human THP1 cells expressing p53 mutant after 48 hrs by SRB assay; type: functional, cell-based; conditions: THP-1, 48 h
U-937 = assay: Cytotoxicity against human U937 cells expressing p53 mutant after 48 hrs by SRB assay; type: functional, cell-based; conditions: U-937, 48 h
[2] = Cytotoxicity against estrogen receptor-negative human […] cells expressing p53 mutant after 48 hrs by SRB assay; type: functional, cell-based; in short: as §1
AGS = assay: Cytotoxicity against human AGS cells expressing wild type p53 after 48 hrs by SRB assay; type: functional, cell-based; in short: as §1
[3] = Solubility in assay condition at 50 uM; type: physicochemical
[4] = molecular target: T1, DNA topoisomerase 1 (Homo sapiens) (UniProt P11387); assay: Inhibition of DNA topoisomerase 1-mediated supercoiled Escherichia coli pBR322 DNA relaxation upto 25 uM after 30 mins
T1 sequence (whole entry): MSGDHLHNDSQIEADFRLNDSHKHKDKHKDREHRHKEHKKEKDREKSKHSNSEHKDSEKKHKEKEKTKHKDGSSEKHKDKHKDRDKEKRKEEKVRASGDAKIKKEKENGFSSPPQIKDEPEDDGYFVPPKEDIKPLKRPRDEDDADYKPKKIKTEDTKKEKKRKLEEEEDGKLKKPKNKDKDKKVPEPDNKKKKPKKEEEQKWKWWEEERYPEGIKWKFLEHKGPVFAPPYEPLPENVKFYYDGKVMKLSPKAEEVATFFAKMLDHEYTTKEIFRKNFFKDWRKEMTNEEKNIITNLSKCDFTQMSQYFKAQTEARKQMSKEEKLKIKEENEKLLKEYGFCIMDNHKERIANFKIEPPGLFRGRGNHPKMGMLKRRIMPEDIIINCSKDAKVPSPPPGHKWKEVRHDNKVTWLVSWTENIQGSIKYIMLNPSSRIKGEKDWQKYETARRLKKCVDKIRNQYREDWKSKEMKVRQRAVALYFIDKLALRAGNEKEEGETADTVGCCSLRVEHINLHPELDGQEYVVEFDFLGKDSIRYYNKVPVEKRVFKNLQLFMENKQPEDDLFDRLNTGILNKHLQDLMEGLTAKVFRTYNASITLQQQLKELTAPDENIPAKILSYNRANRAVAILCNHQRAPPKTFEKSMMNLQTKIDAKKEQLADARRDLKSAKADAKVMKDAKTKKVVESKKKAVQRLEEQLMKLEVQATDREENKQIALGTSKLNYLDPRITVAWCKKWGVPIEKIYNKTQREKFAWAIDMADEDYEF

SMILES	GI50 (MCF7)	IC50 (MCF7)	IC50 (KB)	GI50 [1]	IC50 [1]	GI50 (HeLa)	IC50 (HeLa)	GI50 (A549)	IC50 (A549)	IC50 (K562)	IC50 (A2780)	GI50 (HT-29)	IC50 (HT-29)	GI50 (HepG2)	IC50 (HepG2)	GI50 (PC-3)	IC50 (PC-3)	IC50 (Bel-7402)	IC50 (THP-1)	IC50 (U-937)	other results
CCn1cc(-c2nc3ccc([N+](=O)[O-])cc3[nH]2)c(=O)c2cc(F)c(N3CCNC(C)C3)c(F)c21 (stereo unspecified)	2.6 µM	4.9 µM	2.3 µM	1.6 µM	5.5 µM	1.4 µM	2.4 µM	0.6 µM	2.4 µM	4.7 µM	2.3 µM	4.2 µM	7.5 µM	1.5 µM	4.2 µM	7.9 µM	9.6 µM	1.1 µM	7.8 µM	> 10 µM	GI50 [2]: 1.8 µM; IC50 [2]: 5.5 µM; GI50 (AGS): 2.6 µM; IC50 (AGS): 8.2 µM
CCn1cc(-c2nc3ccc(N)cc3[nH]2)c(=O)c2cc(F)c(N3CCN(C)CC3)cc21	> 10 µM	> 10 µM	> 50 µM	> 10 µM	> 10 µM	> 10 µM	> 10 µM	1 µM	> 10 µM	> 10 µM	> 50 µM	> 10 µM	> 10 µM	> 10 µM	> 10 µM	> 10 µM	> 10 µM	> 50 µM	> 10 µM	> 10 µM	GI50 [2]: > 10 µM; IC50 [2]: > 10 µM; GI50 (AGS): 10 µM; IC50 (AGS): > 10 µM
C[C@H]1COc2c(N3CCN(C)CC3)c(F)cc3c(=O)c(-c4nc5ccc([N+](=O)[O-])cc5s4)cn1c23	> 10 µM	> 10 µM	0.6 µM	> 10 µM	> 10 µM	> 10 µM	> 10 µM	3.9 µM	> 10 µM	> 10 µM	1.2 µM	5 µM	10 µM	7.6 µM	> 10 µM	1.8 µM	9.9 µM	2 µM	> 10 µM	> 10 µM	GI50 [2]: > 10 µM; IC50 [2]: > 10 µM; solubility [3]: Insoluble; inhibition [4]: inactive; GI50 (AGS): 7 µM; IC50 (AGS): 8.8 µM
CCn1cc(-c2nc3ccc(Cl)cc3[nH]2)c(=O)c2cc(F)c(N3CCNCC3)cc21	4.2 µM	4.5 µM	1.6 µM	0.9 µM	2.3 µM	1.2 µM	4.2 µM	1 µM	0.5 µM	2.7 µM	4.9 µM	1.8 µM	4.7 µM	1.8 µM	3.7 µM	3.3 µM	4.8 µM	2.8 µM	2.8 µM	4.2 µM	GI50 [2]: 0.9 µM; IC50 [2]: 2.3 µM; GI50 (AGS): 4.5 µM; IC50 (AGS): 1 µM
CCn1cc(-c2nc3ccc(N)cc3[nH]2)c(=O)c2cc(F)c(N3CCNCC3)nc21	> 10 µM	> 10 µM	30.1 µM	> 10 µM	> 10 µM	> 10 µM	> 10 µM	0.5 µM	> 10 µM	> 10 µM	42.3 µM	> 10 µM	> 10 µM	> 10 µM	> 10 µM	> 10 µM	> 10 µM	93.3 µM	8.2 µM	> 10 µM	GI50 [2]: > 10 µM; IC50 [2]: > 10 µM; GI50 (AGS): 6.7 µM; IC50 (AGS): 9.2 µM
CCn1cc(-c2nc3ccccc3[nH]2)c(=O)c2cc(F)c(N3CCNCC3)nc21	8.3 µM	9.5 µM	2 µM	3.7 µM	7.8 µM	6.4 µM	10 µM	4.9 µM	7.8 µM	9.1 µM	4.8 µM	> 10 µM	> 10 µM	6.8 µM	9.1 µM	> 10 µM	> 10 µM	4.1 µM	> 10 µM	> 10 µM	GI50 [2]: 3.3 µM; IC50 [2]: 10 µM; GI50 (AGS): 2.1 µM; IC50 (AGS): 6.6 µM
